Assay [1] has as its system Escherichia coli. Description: Antimicrobial activity against […] harboring gyrA L83, N87, gyrB T471 and parC I80, G84 mutant gene by agar dilution method. The class given is functional, K-12. In short, it runs like this: (§1)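 Clinical E. coli isolates, with topoisomerase QRDR genotype (gyrA, gyrB, parC, parE) found by PCR sequencing. MICs for ciprofloxacin, gatifloxacin, levofloxacin and norfloxacin were measured by CLSI agar dilution using a modified dilution scheme. Where the agar dilution MIC was <1 μg/ml, the value came from at least two Etest measurements.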
For orientation: In agar dilution, organisms are placed on agar that contains the substance at set levels.

The test system of assay [2] is Escherichia coli. Description: Antimicrobial activity against Escherichia coli K-12 harboring gyrA L83, N87 and parC I80 mutant gene by agar dilution method. Type of assay: functional.
Assay [3] has as its system Escherichia coli. Put plainly: Antimicrobial activity against Escherichia coli K-12 harboring gyrA L83, N87 and parC I80, G84 mutant gene by agar dilution method. Type of assay: functional.
Assay [4] has as its system Escherichia coli. Description: Antimicrobial activity against Escherichia coli […] harboring gyrA L83, Y87, parC I80 and parE A458 mutant gene by agar dilution method. Type of assay: functional, K-12. The method in brief:
as §1

Assay [5] concerns Escherichia coli. Description: Antimicrobial activity against Escherichia coli K-12 harboring gyrA L83, Y87 mutant gene by agar dilution method. Type of assay: functional.
Assay [6] deals with Escherichia coli. Description: Antimicrobial activity against Escherichia coli K-12 harboring gyrA L83, Y87 and parC I80 mutant gene by agar dilution method. The class given is functional.
In assay [7] the test system is Escherichia coli. Put plainly: Antimicrobial activity against Escherichia coli K-12 harboring gyrA L83, Y87 and parC I80, G84 mutant gene by agar dilution method. Type of assay: functional.
Assay [8] has as its system Escherichia coli. Description: Antimicrobial activity against Escherichia coli […] harboring gyrA L83, N87, parC I80 and parE M464 mutant gene by agar dilution method. The class given is functional, K-12. In short, it runs like this:
as §1

In assay [9] the test system is Escherichia coli. Put plainly: Antimicrobial activity against Escherichia coli […] harboring gyrA L83, N87, parC I80, K84 and parE D460 mutant gene by agar dilution method. Type of assay: functional, K-12. In short, it runs like this: as §1
The subject of assay [10] is Escherichia coli. Description: Antimicrobial activity against Escherichia coli K-12 harboring gyrA L83, N87 mutant gene by agar dilution method. The class given is functional.
Assay [11] has as its system Escherichia coli. Description: Antimicrobial activity against Escherichia coli K-12 harboring gyrA L83, N87 and parC K84 mutant gene by agar dilution method. The class given is functional.
Assay [12] relates to Escherichia coli. Put plainly: Antimicrobial activity against […] harboring gyrA L83, N87, parC I80 and parE […] mutant gene by agar dilution method. Type of assay: functional, K-12. In short, it runs like this: as §1
For assay [13], the system named is Escherichia coli. Put plainly: Antimicrobial activity against Escherichia coli K-12 harboring gyrA A83 mutant gene by agar dilution method. The class given is functional.
The test system of assay [14] is Escherichia coli. Description: Antimicrobial activity against Escherichia coli harboring gyrA L83, Y87, parC I80, G84 and parE A458 mutant gene by agar dilution method.
The test system of assay [15] is Escherichia coli. Description: Antimicrobial activity against Escherichia coli K-12 harboring gyrA L83, Y87 and parC K84 mutant gene by agar dilution method. The class given is functional.
The test system of assay [16] is Escherichia coli. Description: Antimicrobial activity against Escherichia coli K-12 harboring by agar dilution method. The class given is functional.

Structures are written as SMILES. ≈ marks a conversion by molar mass, not a printed value.

What is called MIC is the smallest concentration in the dilution series that meets the test's criterion for growth inhibition. As to `C[C@H]1COc2c(N3CCN(C)CC3)c(F)cc3c(=O)c(C(=O)O)cn1c23.C[C@H]1COc2c(N3CCN(C)CC3)c(F)cc3c(=O)c(C(=O)O)cn1c23.O` [LEVOFLOXACIN], the minimal inhibitory concentration (MIC) against Escherichia coli [1] turned out to be 30 µg/mL; in the assay on Escherichia coli [2], 8 µg/mL; against Escherichia coli [3] it was 50 µg/mL; in the assay on Escherichia coli [4], 50 µg/mL; in the assay on Escherichia coli [5], 2 µg/mL; in the assay on Escherichia coli [6], 10 µg/mL. The MIC is 50 µg/mL with Escherichia coli [7]; 50 µg/mL in the assay with Escherichia coli [8]; 50 µg/mL in the assay on Escherichia coli [9]; 10 µg/mL in the assay with Escherichia coli [10]; 50 µg/mL against Escherichia coli [11]; 20 µg/mL against Escherichia coli [12]. The MIC amounted to 0.168 µg/mL in the assay with Escherichia coli [13], 200 µg/mL in the assay on Escherichia coli [14] and 50 µg/mL in the assay on Escherichia coli [15].

`O=C(O)c1cn(C2CC2)c2cc(N3CCNCC3)c(F)cc2c1=O` [CIPROFLOXACIN]: the MIC against Escherichia coli [7] was 40 µg/mL (≈ 121 µM); against Escherichia coli [9] it was 200 µg/mL (≈ 604 µM); in the assay on Escherichia coli [14] it was 300 µg/mL (≈ 905 µM); in the assay on Escherichia coli [15] it was 500 µg/mL (≈ 1510 µM).

On to `COc1c(N2CCNC(C)C2)c(F)cc2c(=O)c(C(=O)O)cn(C3CC3)c12` (stereo unspecified) [GATIFLOXACIN], for which the MIC came to 20 µg/mL (≈ 53.3 µM) in the assay with Escherichia coli [1]; 10 µg/mL (≈ 26.6 µM) in the assay on Escherichia coli [2]; 10 µg/mL (≈ 26.6 µM) against Escherichia coli [3]; 20 µg/mL (≈ 53.3 µM) against Escherichia coli [4]; 0.007 µg/mL (≈ 0.0186 µM) with Escherichia coli [16]; 0.5 µg/mL (≈ 1.33 µM) in the assay with Escherichia coli [5]. Moreover, the MIC against Escherichia coli [6] was determined as 10 µg/mL (≈ 26.6 µM); in the assay on Escherichia coli [7] it was 10 µg/mL (≈ 26.6 µM); in the assay with Escherichia coli [8] it was 20 µg/mL (≈ 53.3 µM); with Escherichia coli [9] it was 20 µg/mL (≈ 53.3 µM); in the assay with Escherichia coli [10] it was 10 µg/mL (≈ 26.6 µM); in the assay on Escherichia coli [11], 30 µg/mL (≈ 79.9 µM). For the same molecule, the MIC stood at 10 µg/mL (≈ 26.6 µM) against Escherichia coli [12], 0.094 µg/mL (≈ 0.25 µM) in the assay with Escherichia coli [13], 30 µg/mL (≈ 79.9 µM) in the assay with Escherichia coli [14] and 30 µg/mL (≈ 79.9 µM) with Escherichia coli [15].

As to `CCn1cc(C(=O)O)c(=O)c2cc(F)c(N3CCNCC3)cc21` [NORFLOXACIN], the MIC against Escherichia coli [1] was 200 µg/mL (≈ 626 µM); in the assay with Escherichia coli [2] it was 10 µg/mL (≈ 31.3 µM); in the assay with Escherichia coli [3] it was 200 µg/mL (≈ 626 µM); in the assay with Escherichia coli [4], 300 µg/mL (≈ 939 µM); in the assay on Escherichia coli [16] it was 0.023 µg/mL (≈ 0.072 µM); with Escherichia coli [5], 8 µg/mL (≈ 25.1 µM). Moreover, the MIC against Escherichia coli [6] is 50 µg/mL (≈ 157 µM); in the assay with Escherichia coli [7], 100 µg/mL (≈ 313 µM); in the assay with Escherichia coli [8] it was 400 µg/mL (≈ 1250 µM); in the assay on Escherichia coli [9], 400 µg/mL (≈ 1250 µM); against Escherichia coli [10], 10 µg/mL (≈ 31.3 µM); with Escherichia coli [11], 200 µg/mL (≈ 626 µM). For the same molecule, the MIC stood at 50 µg/mL (≈ 157 µM) against Escherichia coli [12], 0.194 µg/mL (≈ 0.608 µM) in the assay on Escherichia coli [13], 1000 µg/mL (≈ 3130 µM) against Escherichia coli [14] and 1000 µg/mL (≈ 3130 µM) against Escherichia coli [15].

Source of the values: ChEMBL document CHEMBL1629564, “Mechanisms accounting for fluoroquinolone resistance in Escherichia coli clinical isolates” (2009).
